Assay results as given in ChEMBL document CHEMBL1145088, “Ascochlorin derivatives as ligands for nuclear hormone receptors” (J Med Chem, 2003).

Key:
Estrogen receptor beta = Estrogen receptor beta (Homo sapiens, UniProt Q92731); experiment: Minimum effective concentration required to activate Estrogen receptor 2 (ER beta); Not detected
[1] = target: T1, Nuclear receptor subfamily 1 group I member 2 (Homo sapiens, UniProt O75469); experiment: Minimum effective concentration required to activate pregnane X receptor (PXR)
T1 sequence (O75469 whole entry): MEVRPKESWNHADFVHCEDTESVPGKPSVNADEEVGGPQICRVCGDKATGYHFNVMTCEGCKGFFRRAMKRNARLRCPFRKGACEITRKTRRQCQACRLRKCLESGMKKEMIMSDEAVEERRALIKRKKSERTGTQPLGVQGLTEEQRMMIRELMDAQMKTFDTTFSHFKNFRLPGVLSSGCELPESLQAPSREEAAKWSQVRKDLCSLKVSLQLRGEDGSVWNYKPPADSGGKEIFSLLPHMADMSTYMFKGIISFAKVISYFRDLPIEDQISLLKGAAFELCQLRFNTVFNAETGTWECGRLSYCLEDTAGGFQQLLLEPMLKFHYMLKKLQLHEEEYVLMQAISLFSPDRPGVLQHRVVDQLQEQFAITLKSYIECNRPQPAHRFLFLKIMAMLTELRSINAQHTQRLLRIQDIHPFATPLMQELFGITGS

Estrogen receptor = target: T2, Estrogen receptor (Homo sapiens, UniProt P03372); experiment: Minimum effective concentration required to activate Estrogen receptor 1 (ER alpha); Not detected
T2 sequence (P03372 whole entry): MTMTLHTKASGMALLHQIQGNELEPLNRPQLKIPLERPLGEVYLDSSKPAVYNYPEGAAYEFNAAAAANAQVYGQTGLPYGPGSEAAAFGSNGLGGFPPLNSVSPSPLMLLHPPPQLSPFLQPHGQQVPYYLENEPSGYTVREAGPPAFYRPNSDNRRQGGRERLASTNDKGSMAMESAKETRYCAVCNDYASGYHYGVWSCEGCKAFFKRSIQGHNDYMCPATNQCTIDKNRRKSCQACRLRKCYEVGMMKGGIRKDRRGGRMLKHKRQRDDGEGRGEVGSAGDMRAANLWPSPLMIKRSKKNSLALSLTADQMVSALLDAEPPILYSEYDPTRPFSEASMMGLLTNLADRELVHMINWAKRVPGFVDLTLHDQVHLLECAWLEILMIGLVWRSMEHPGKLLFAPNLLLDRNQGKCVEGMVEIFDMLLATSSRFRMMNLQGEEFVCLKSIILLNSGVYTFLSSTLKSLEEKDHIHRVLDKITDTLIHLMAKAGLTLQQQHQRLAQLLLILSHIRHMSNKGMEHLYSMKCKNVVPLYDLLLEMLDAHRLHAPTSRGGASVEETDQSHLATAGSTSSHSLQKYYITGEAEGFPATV

U2OS (Homo sapiens) = experiment: Concentration required for inhibition of U2OS cell growth
[2] = target: T3, Peroxisome proliferator-activated receptor gamma (Homo sapiens) (UniProt P37231); experiment: Minimum effective concentration required to activate Peroxisome proliferator activated receptor gamma (PPAR gamma)
T3 sequence (whole entry): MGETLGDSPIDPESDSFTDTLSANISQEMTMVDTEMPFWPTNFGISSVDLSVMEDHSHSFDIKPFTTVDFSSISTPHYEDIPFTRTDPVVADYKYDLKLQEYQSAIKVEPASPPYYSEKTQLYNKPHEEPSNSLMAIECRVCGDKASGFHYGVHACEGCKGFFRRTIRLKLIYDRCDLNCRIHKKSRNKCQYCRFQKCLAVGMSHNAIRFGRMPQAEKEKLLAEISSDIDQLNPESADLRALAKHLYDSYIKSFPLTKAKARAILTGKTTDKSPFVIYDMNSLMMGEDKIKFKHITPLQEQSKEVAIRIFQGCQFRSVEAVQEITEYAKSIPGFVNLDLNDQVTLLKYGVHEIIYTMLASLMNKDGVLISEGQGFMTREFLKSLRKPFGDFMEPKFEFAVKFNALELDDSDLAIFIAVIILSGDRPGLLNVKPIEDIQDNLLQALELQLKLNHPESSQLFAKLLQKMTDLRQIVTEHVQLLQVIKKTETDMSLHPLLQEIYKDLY

[3] = target: T3, Peroxisome proliferator-activated receptor gamma (Homo sapiens); experiment: Minimum effective concentration required to inhibit Peroxisome proliferator activated receptor gamma (PPAR gamma)
[4] = target: T1, Nuclear receptor subfamily 1 group I member 2; experiment: Minimum effective concentration required to inhibit pregnane X receptor (PXR)
In short: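 U2OS cells (1 × 10^6 per 10 cm dish) were calcium-phosphate transfected with the receptor expression vector (2 µg; Gal4 fusions for PXR and PPARα), the matching reporter (4 µg) and pCMV-β-galactosidase (4 µg). They were cultured 12 h, PBS-washed, given fresh medium 4 h, trypsinized and exposed to drugs 20 h. Luciferase/CAT activity normalized to β-galactosidase as stimulation index; triplicate cultures.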

Sequence of Estrogen receptor beta (Q92731 whole entry): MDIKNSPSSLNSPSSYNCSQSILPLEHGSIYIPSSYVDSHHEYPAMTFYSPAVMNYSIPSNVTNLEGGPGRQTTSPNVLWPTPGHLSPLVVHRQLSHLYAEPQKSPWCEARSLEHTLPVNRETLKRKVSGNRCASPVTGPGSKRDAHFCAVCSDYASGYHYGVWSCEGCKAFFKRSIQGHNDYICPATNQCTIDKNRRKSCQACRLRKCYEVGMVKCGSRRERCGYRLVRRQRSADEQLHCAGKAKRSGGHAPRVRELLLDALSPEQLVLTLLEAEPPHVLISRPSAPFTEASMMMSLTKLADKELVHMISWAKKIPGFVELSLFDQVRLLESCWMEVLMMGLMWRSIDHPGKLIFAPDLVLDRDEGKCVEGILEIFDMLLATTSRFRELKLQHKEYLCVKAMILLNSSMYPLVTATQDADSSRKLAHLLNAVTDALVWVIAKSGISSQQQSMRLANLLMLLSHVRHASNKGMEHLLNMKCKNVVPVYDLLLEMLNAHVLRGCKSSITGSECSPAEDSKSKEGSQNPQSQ

SMILES	MEC (Estrogen receptor beta)	MEC [1] [µM]	MEC (Estrogen receptor)	IC50 (U2OS (Homo sapiens)) [µM]	MEC [2] [µM]	MEC [3] [µM]	MEC [4] [µM]
COc1c(C=O)c(C)c(Cl)c(O)c1C/C=C(\C)CC/C=C(\C)[C@@H]1CC(=O)C(C)(C)O1	Not Active	1	Not Active	18	30		
CC(/C=C/[C@@]1(C)[C@H](C)CCC(=O)[C@@H]1C)=C\Cc1c(O)c(C=O)c(C)c(Cl)c1OC(=O)c1ccccn1						3	1
C/C(=C\Cc1c(O)c(C=O)c(C)c(Cl)c1OC(=O)CCCC(=O)O)CC/C=C(\C)[C@@H]1CC(=O)C(C)(C)O1	Not Active	10	Not Active	3.2			
CCOC(=O)COc1c(Cl)c(C)c(C=O)c(OC)c1C/C=C(C)/C=C/[C@@]1(C)[C@H](C)CCC(=O)[C@@H]1C	Not Active	1	Not Active	3.2	3		
COc1c(Cl)c(C)c(C=O)c(OC)c1CC1OC1(C)/C=C/[C@@]1(C)[C@H](C)CCC(=O)[C@@H]1C (some centres not stated)	Not Active	1	Not Active	10			
COc1c(C=O)c(C)c(Cl)c(OC(C)=O)c1C/C=C(\C)CC/C=C(\C)[C@@H]1CC(=O)C(C)(C)O1	Not Active	1	Not Active	10			
COc1c(C=O)c(C)c(Cl)c(OCC(=O)O)c1C/C=C(C)/C=C/[C@@]1(C)[C@H](C)CCC(=O)[C@@H]1C	Not Active	3	Not Active	56	3		
COc1c(Cl)c(C)c(C(=O)O)c(OC)c1C/C=C(C)/C=C/[C@@]1(C)[C@H](C)CCC(=O)[C@@H]1C	Not Active	1	Not Active	56			
CC(/C=C/[C@@]1(C)[C@H](C)CCC(=O)[C@@H]1C)=C\Cc1c(O)c(C=O)c(C)c(Cl)c1OC(=O)c1cccnc1	Not Active	3	Not Active	4.7	10		
COc1c(C=O)c(C)c(Cl)c(O)c1C/C=C(C)/C=C/[C@@]1(C)[C@H](C)CCC(=O)[C@@H]1C	Not Active	1	Not Active	5.6	10		
COc1c(C=O)c(C)c(Cl)c(OC(=O)c2ccncc2)c1C/C=C(C)/C=C/[C@@]1(C)[C@H](C)CCC(=O)[C@@H]1C						0.3	3
COc1c(C=O)c(C)c(Cl)c(OC(=O)c2ccccn2)c1C/C=C(C)/C=C/[C@@]1(C)[C@H](C)CCC(=O)[C@@H]1C						30	1
COc1c(Cl)c(C)c(C=O)c(O)c1C/C=C(\C)CC/C=C(\C)[C@@H]1CC(=O)C(C)(C)O1	Not Active	1	Not Active	5.6			
CC(/C=C/[C@@]1(C)[C@H](C)CCC(=O)[C@@H]1C)=C\Cc1c(O)c(C=O)c(C)c(Cl)c1OC(=O)c1ccncc1	Not Active	1	Not Active	10	10		
Cc1c(Cl)c2c(c(O)c1C=O)CC(CC(C)(O)/C=C/[C@@]1(C)[C@H](C)CCC3(OCCO3)[C@@H]1C)O2 (some centres not stated)	Not Active	3	Not Active	18			
COc1c(Cl)c(C)c(C=O)c(O)c1C/C=C(C)/C=C/[C@@]1(C)[C@H](C)CCC(=O)[C@@H]1C	Not Active	1	Not Active	1.8			
C/C(=C\Cc1c(O)c(C=O)c(C)c(Cl)c1OC(=O)c1ccncc1)CC/C=C(\C)[C@@H]1CC(=O)C(C)(C)O1	Not Active	10	Not Active	10			
COc1c(C=O)c(C)c(Cl)c(OC(=O)c2cccnc2)c1C/C=C(C)/C=C/[C@@]1(C)[C@H](C)CCC(=O)[C@@H]1C	Not Active	10	Not Active	37	100		
CC(=O)Oc1c(Cl)c(C)c(C=O)c(O)c1C/C=C(\C)CC/C=C(\C)[C@@H]1CC(=O)C(C)(C)O1	Not Active	1	Not Active	10			
C/C(=C\Cc1c(O)c(C=O)c(C)c(Cl)c1OC(=O)c1cccnc1)CC/C=C(\C)[C@@H]1CC(=O)C(C)(C)O1	Not Active	10	Not Active	10			
C/C(=C\Cc1c(O)c(C=O)c(C)c(Cl)c1OCC(=O)O)CC/C=C(\C)[C@@H]1CC(=O)C(C)(C)O1	Not Active	30	Not Active	32			
Cc1c(Cl)c(O)c2c(c1C=O)OC(C)(/C=C/[C@]1(C)C(C)C(=O)CC[C@H]1C)CC2 (some centres not stated)	Not Active	3	Not Active	56			
C/C(=C\Cc1c(O)c(Cl)c(C)c(C=O)c1O)CC/C=C(\C)[C@@H]1CC(=O)C(C)(C)O1 [ASCOFURANONE]	Not Active	3	Not Active	3.2			
CC(/C=C/[C@@]1(C)[C@H](C)CCC(=O)[C@@H]1C)=C\Cc1c(O)c(C=O)c(C)c(Cl)c1OC(=O)CCCC(=O)O	Not Active	1	Not Active	0.6	10		
CC(/C=C/[C@@]1(C)[C@H](C)CCC(=O)[C@@H]1C)=C\Cc1c(O)c(C=O)c(C)c(Cl)c1OCC(=O)O	Not Active	30	Not Active	56	30		
Cc1c(C=O)cc2c(c1Cl)OC(C)(/C=C/[C@]1(C)C(C)C(=O)CC[C@H]1C)CC2 (some centres not stated)	Not Active	1	Not Active	18			
